Our source for the cytotoxicity values is ChEMBL document CHEMBL4513216, “Probing the Open Global Health Chemical Diversity Library for Multistage-Active Starting Points for Next-Generation Antimalarials” (ACS Infect Dis, 2020).

Each structure is given as a SMILES string.

This data set is described as follows: Toxicity liver stage against HepG2, at 10uM. The class given is cell-based. Also on record: test concentration 10 uM, cell line HepG2-A16-CD81EGFP. The following applies: human, HepG2-A16-CD81EGFP cells; read-out: INHIBITION
A digest of the protocol: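 Uninfected HepG2-A16-CD81EGFP cells, 3 × 10^3 per well, 1536-well, plated on prespotted compound at 10 μM final, parasite-free screening media added to match infected plates; puromycin 10 μM positive, DMSO 0.5% negative; run in parallel with 48 h PbLuc assay at 37 °C, 5% CO2; viability by CellTiter-Glo luminescence, normalized to controls.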

For the molecule `CCc1nc(C)c([C@H]2CN(C)C[C@@H]2C(=O)NCCc2cnccn2)[nH]1`, the cytotoxicity at 10 µM was -9.52%.

Regarding `c1ccc2cc(OCCCN3CCn4c(nnc4C4CC4)C3)ccc2c1`, the cytotoxicity at 10 µM is -11.3%.

As for `O=C1N(Cc2ccc(F)c(F)c2)CCCC1(O)CNCc1ccccn1` (configuration not stated), the cytotoxicity at 10 µM was -2.63%.

As to `O=C(NCc1nc(NC2CCCC2)c2cc(Cl)ccc2n1)c1ccoc1`, the cytotoxicity at 10 µM is -2.99%.

With `CN(C)CCNC(=O)c1cc2c(s1)CCN2S(C)(=O)=O`, the cytotoxicity at 10 µM is 0.705%.

As to `O=C(CSc1ccc2c(c1)OCCO2)NS(=O)(=O)c1ccccc1Cl`, the cytotoxicity at 10 µM is -4.46%.

As for `CC1CCCCN1C(=O)c1coc(COc2cccc3cnccc23)n1` (configuration not stated), the cytotoxicity at 10 µM was -143%.

`COc1cc(C(C)NCc2scnc2C)ccc1SC(F)F` (configuration not stated): the cytotoxicity at 10 µM turned out to be 36.8%.

For the molecule `CCN(c1ccc(C(=O)N2CCC(C(N)=O)CC2)cc1)S(=O)(=O)CC`, the cytotoxicity at 10 µM worked out at 11.6%.

In the case of `CC(=O)NCC1CCN(c2cc(C)nc(-c3ccncc3)n2)CC1`, the cytotoxicity at 10 µM is -1.36%.

For `COc1ccccc1-n1c(CC(C)C)nnc1SCC(=O)O`, the cytotoxicity at 10 µM was -6.71%.

In the case of `O=C1CCC(C(=O)NCc2nncn2-c2ccccc2)CN1` (configuration not stated), the cytotoxicity at 10 µM is -12.7%.

As for `CC(C)CN1CCCC1c1ccc(C(=O)Nc2cccnc2)s1` (configuration not stated), the cytotoxicity at 10 µM is -6.79%.

Regarding `CC(C)(C)S(=O)(=O)c1ccc(N2CCC(n3cccn3)CC2)cn1`, the cytotoxicity at 10 µM amounted to 22.3%.

On to `CC(C)COC1CCN(C(=O)c2ccc(C(F)(F)F)[nH]c2=O)CC1`, for which the cytotoxicity at 10 µM was found to be 0.0436%.

On to `CCOCC(=O)N1CCCn2c(nnc2Cn2cccc2)C1`, for which the cytotoxicity at 10 µM was -130%.

In the case of `COC(=O)N1CCCCC1C(=O)N(C)Cc1cc(-c2cccnc2)no1` (configuration not stated), the cytotoxicity at 10 µM is 0.83%.

As for `Cc1nc(C)c(C(=O)N2Cc3ccccc3OCC2CN(C)C)o1` (configuration not stated), the cytotoxicity at 10 µM was determined as 2.2%.

In the case of `CCCc1nc(NCCOC)c2c(n1)c(C)nn2CC`, the cytotoxicity at 10 µM turned out to be 3.36%.

On to `CC(C)n1ccnc1C1CCN(Cc2ccc(Cl)c(F)c2)CC1`, for which the cytotoxicity at 10 µM is -3.59%.

`c1cnc(N2CCOCC3(CNCCO3)C2)nc1` (configuration not stated): the cytotoxicity at 10 µM was -112%.

On to `c1cc(N2CCOCC(Cc3ccc4[nH]ccc4c3)C2)ncn1` (configuration not stated), for which the cytotoxicity at 10 µM was -15.9%.

For `CN(Cc1cccs1)C(=O)CN1C(=O)c2cc(Cl)c(Cl)cc2C1=O`, the cytotoxicity at 10 µM was -6.13%.

For the molecule `CCOc1ncnc2c1CCN(S(=O)(=O)C1CC1)CC2`, the cytotoxicity at 10 µM is 3.42%.

Consider `Cc1cc(CN(C)C(=O)c2ccc(N(C)C)nc2)no1`, for which the cytotoxicity at 10 µM was -5.4%.

Regarding `CCN1CCCN(c2ncccc2C(=O)N2CCCCC2)CC1`, the cytotoxicity at 10 µM is -5.1%.

Regarding `CCc1ncc2c(n1)CN(c1cc(NC3CC3)nc(N)n1)C2`, the cytotoxicity at 10 µM is 5.75%.

`CCOC(C)c1noc(CN2CCCNCC2)n1` (configuration not stated): the cytotoxicity at 10 µM amounted to 5.44%.

As to `CN(C)Cc1nc(C(C)(C)NC(=O)c2ccnn2C)no1`, the cytotoxicity at 10 µM is 0.966%.

With `O=C(CCc1ccncc1)N1CCc2c(ncnc2N2CCOCC2)C1`, the cytotoxicity at 10 µM is -11.5%.

Consider `CN(C(=O)Cn1nc(-c2ccc(Cl)cc2)ccc1=O)C1CCS(=O)(=O)C1` (configuration not stated), for which the cytotoxicity at 10 µM was 1.96%.

Regarding `CCNC(=O)CN1CCc2c(Br)ccc(F)c2C1`, the cytotoxicity at 10 µM worked out at 4.34%.

Take `CC(C)N(CC(N)=O)C(=O)c1cc(F)ccc1N1CCN(C)CC1`: the cytotoxicity at 10 µM turned out to be 7.66%.

Regarding `CCOCC1CN(Cc2ccoc2)Cc2ncn(CC3CC3)c21` (configuration not stated), the cytotoxicity at 10 µM is -14.5%.

With `CCNC(=O)c1ccc(CNCc2c(C)nn(C)c2N(C)C)cc1`, the cytotoxicity at 10 µM turned out to be 1.71%.

As for `CN(C)c1cc2c(nn1)CCN(C(=O)C1CCc3ccccc31)C2` (configuration not stated), the cytotoxicity at 10 µM was -12.2%.

Regarding `Cn1cc(CN2CCC(c3cc(COc4cccc(Cl)c4)[nH]n3)C2)cn1` (configuration not stated), the cytotoxicity at 10 µM was -2.93%.

As for `CC(=O)c1c(C)nn(CC(=O)N2Cc3cnc(CC(C)C)nc3C2)c1C`, the cytotoxicity at 10 µM stood at 3.75%.

With `Cn1ccnc1C(=O)N1CCC(Cn2cc(-c3ccsc3)nn2)CC1`, the cytotoxicity at 10 µM was -6.46%.

For `Cc1ccc(-c2ccnc(N(C)CC3CCCN3C)n2)c(C)n1` (configuration not stated), the cytotoxicity at 10 µM is -9.66%.

For `Cc1cc(C)c(CNC(=O)N2CCC(N3CCNC3=O)CC2)c(=O)[nH]1`, the cytotoxicity at 10 µM stood at 4.16%.

Turning to `NC(=O)C1CCN(C(=O)C2SCCc3sccc32)CC1` (configuration not stated), the cytotoxicity at 10 µM is -6.02%.

`Cc1nn(Cc2ccccc2)c(C)c1CNC1CCc2ncnn2C1` (configuration not stated): the cytotoxicity at 10 µM was -1.04%.

With `Cc1cc(C)n(-c2cncc(NCCNC(=O)C(C)(C)C)n2)n1`, the cytotoxicity at 10 µM was 1.36%.

Turning to `CCOc1cc(C)nc(N2CCN(C(=O)c3cn[nH]c3CC)CC2)n1`, the cytotoxicity at 10 µM was -2%.

As for `Cc1nn(-c2ncccn2)c2c1C(c1cnn(C)c1C)SCC(=O)N2` (configuration not stated), the cytotoxicity at 10 µM is -46.4%.

In the case of `Cc1ccccc1-n1ccc2nc(N3CCCC3)ncc2c1=O`, the cytotoxicity at 10 µM was -5.1%.

Turning to `COc1ccccc1NC(=O)CCNC(=O)c1ccoc1`, the cytotoxicity at 10 µM was 1.66%.

With `O=C(NC1CCN(c2ccc(-c3ccccc3F)nn2)C1)C1CCC1` (configuration not stated), the cytotoxicity at 10 µM came to 26%.

On to `Cc1cc(N(Cc2ccon2)S(C)(=O)=O)ccc1Br`, for which the cytotoxicity at 10 µM was 4.51%.

As for `Cc1noc(C)c1C(=O)N1CCSc2ccc(Cl)cc21`, the cytotoxicity at 10 µM is -108%.

With `COc1ccc(-c2cc(CNc3ncnc4c3CCNCC4)no2)cc1`, the cytotoxicity at 10 µM amounted to 13.1%.

For `COCC1Cn2nnc(-c3cnn(C)c3)c2CN1Cc1ccco1` (configuration not stated), the cytotoxicity at 10 µM was -9.44%.

On to `Cc1cc(C)nc(N2CC[C@@]3(O)CCN(S(=O)(=O)N(C)C)C[C@H]3C2)n1`, for which the cytotoxicity at 10 µM came to 3.5%.

For `Cc1ccc(-n2cc(S(=O)(=O)Nc3cccc(C(=O)O)c3C)cn2)cc1`, the cytotoxicity at 10 µM is -1.74%.

In the case of `O=C(C1SCCc2sccc21)N1CCN(CCO)CC1` (configuration not stated), the cytotoxicity at 10 µM is -19.8%.

Take `Cc1nc(-c2cc(C(=O)NC(C)(C(=O)O)C(C)C)co2)cs1` (configuration not stated): the cytotoxicity at 10 µM worked out at 1.84%.

In the case of `O=S(=O)(CC1CCCCO1)Nc1cnn(Cc2ccccc2)c1` (configuration not stated), the cytotoxicity at 10 µM was determined as 4.34%.

For the molecule `CC(C)(C)S(=O)(=O)CCNC(=O)c1cnc(-c2ccccc2)nc1`, the cytotoxicity at 10 µM stood at 2.92%.

Take `CC(=O)Nc1ccc(S(=O)(=O)Nc2c(F)cccc2F)cc1`: the cytotoxicity at 10 µM stood at 12.6%.

Consider `CCOC(=O)Cn1c(=O)nc(N)c2c(-c3ccc(OC)cc3)csc21`, for which the cytotoxicity at 10 µM is -33.2%.

Regarding `CC(=O)N1CCCC(c2ccc(Cc3ccccc3)cn2)C1` (configuration not stated), the cytotoxicity at 10 µM was -20.6%.

As for `COc1c(CNC2CCCN(c3ncccn3)C2)c(C(C)C)nn1C` (configuration not stated), the cytotoxicity at 10 µM was -9.94%.

In the case of `Oc1ccc(N2CCC(Cc3ccccc3)CC2)nn1`, the cytotoxicity at 10 µM amounted to 45.4%.

As for `CNc1nc(C(=O)N2CCCCC2c2ccc(CN(C)C)cc2)cs1` (configuration not stated), the cytotoxicity at 10 µM was -2.86%.

Turning to `Cn1cc(C2CCCN2C(=O)CCn2c(=O)oc3ccccc32)cn1` (configuration not stated), the cytotoxicity at 10 µM was 4.91%.

`Fc1ccc(CN2CCC3(CCCN(c4nncs4)C3)C2)cc1` (configuration not stated): the cytotoxicity at 10 µM was -141%.

As to `Clc1ccc2cccnc2c1CN1CCn2c(nnc2C2CC2)C1`, the cytotoxicity at 10 µM is -2.19%.

Regarding `CC(C)n1cnc2c(-c3cccnc3)nc(C3CCNCC3)cc21`, the cytotoxicity at 10 µM is -114%.

Turning to `Cc1occc1C(=O)N1CC[C@H]2C[C@@H](c3nnc(C4CC4)o3)O[C@@H]2C1`, the cytotoxicity at 10 µM was -111%.

On to `Cc1cccc(CC(=O)N2CCCCC2CN)c1` (configuration not stated), for which the cytotoxicity at 10 µM was 5.68%.

Take `Cc1cccc(CN2CCn3c(C(=O)N(C)C)cnc3C2)c1`: the cytotoxicity at 10 µM is -69.5%.

Consider `CC(Cn1cncn1)Nc1ccc(-c2nccn2C)nn1` (configuration not stated), for which the cytotoxicity at 10 µM is -3.73%.

As to `CCN(C(=O)c1cccc2c1OCO2)c1ccc(Br)cn1`, the cytotoxicity at 10 µM was 3.44%.

Turning to `CNS(=O)(=O)c1ccc(CNC(=O)NCC2CCC2)cc1`, the cytotoxicity at 10 µM worked out at 6.26%.

In the case of `CC(C)(C)c1noc(-c2nc3c([nH]2)CCCNC3=O)n1`, the cytotoxicity at 10 µM is -3.83%.

Turning to `Cc1cc(F)cc(NC(=O)N(C)CC(C)(CO)CO)c1`, the cytotoxicity at 10 µM was -1.44%.

As to `C1CC1c1nsc(N2CCN(C3CC3)CC2)n1`, the cytotoxicity at 10 µM was -16.4%.

With `Cc1c(C(=O)N2CCCC2c2cnn(C)c2)nnn1-c1ccccc1` (configuration not stated), the cytotoxicity at 10 µM was -11.4%.

With `CCCS(=O)(=O)NCCn1ccc(-c2cccs2)n1`, the cytotoxicity at 10 µM is 5.55%.

Take `CN(C)c1ncccc1CNC(=O)NCc1cccs1`: the cytotoxicity at 10 µM is -4.87%.

In the case of `Cc1nc(CN2CCO[C@H]3CN(C(=O)c4cscn4)C[C@H]32)cs1`, the cytotoxicity at 10 µM is -128%.

For `Cc1ccc(CCNC(=O)NCc2cccc(OC(F)F)c2)cn1`, the cytotoxicity at 10 µM is -2.66%.

Turning to `COc1ccc(OCc2nc(C(=O)NCCN3CCOCC3)co2)cc1`, the cytotoxicity at 10 µM came out at 1.87%.

Regarding `Cc1cc(CN(C)C(=O)c2cccc(CCC(C)(C)O)c2)no1`, the cytotoxicity at 10 µM is -2.02%.

On to `Cc1noc(C)c1S(=O)(=O)NC(=O)COc1ccc2c(c1)CCC2`, for which the cytotoxicity at 10 µM is -3.07%.

With `CCc1ccccc1-n1nnc(C(=O)O)c1-c1ccccn1`, the cytotoxicity at 10 µM was -6.42%.

In the case of `COCCCN1CCCC12CCN(c1ncccn1)CC2`, the cytotoxicity at 10 µM was 2.87%.

For `Cc1ccc(-c2nc3cc(S(=O)(=O)N4CCCC4)ccc3n2C)o1`, the cytotoxicity at 10 µM was found to be 1.38%.

`CNC(=O)[C@H]1CO[C@H]2CCN(c3ncc(F)cn3)C[C@H]2C1`: the cytotoxicity at 10 µM was -0.0253%.

On to `CCc1nnc2n1CC(CNCc1nc(-c3ccsc3)no1)CC2` (configuration not stated), for which the cytotoxicity at 10 µM was -5.34%.

With `Clc1ccc2oc(C3CCN(Cc4cccnc4)CC3)nc2c1`, the cytotoxicity at 10 µM came out at 9.82%.

As to `COc1cccc(-c2n[nH]cc2CNC2CCCN(C)C2)c1` (configuration not stated), the cytotoxicity at 10 µM was -8.86%.

`Clc1ccccc1-c1nc(CNC2CCc3ncnn3C2)cs1` (configuration not stated): the cytotoxicity at 10 µM was -4.28%.

Regarding `Cc1nc(NC2CCCC2)cc(C2CCN2c2ncccn2)n1` (configuration not stated), the cytotoxicity at 10 µM was -0.943%.

With `CS(=O)(=O)Cc1cccc(C(=O)N2CCCC(n3cccn3)C2)c1` (configuration not stated), the cytotoxicity at 10 µM is 5.05%.

`COc1nc(N2CCN(C(C)=O)CC2)ncc1Br`: the cytotoxicity at 10 µM came out at 0.27%.
